For orientation: apparent Kd means a dissociation constant that holds for the conditions of the assay.

The data set deals with MS2 coat protein. Nature of the data set: apparent Kd, MS2 coat protein; higher = weaker binding; RNA-MaP array; FMN 200 µM where present. The procedure, abridged:
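Stalled E. coli RNA polymerase transcribed each design on Illumina sequencing-chip clusters. The clusters were titrated with SNAP-549-labelled MS2 coat protein, starting at 0.7 or 1.5 nM and doubling up to 3 µM, first without ligand and then with constant ligand, in 100 mM Tris-HCl pH 7.5, 80 mM KCl, 4 mM MgCl2, BSA, DTT, yeast tRNA and Tween-20. Green signal was normalised to red-channel RNA signal and to the control-cluster median Fmax. The apparent Kd is the median of filtered binding-curve fits made for each cluster.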

[1] abbreviates: designed as: OFF switch for flavin mononucleotide, no ligand.
The mark [2] stands for this setting: ligand present: flavin mononucleotide, designed as: OFF switch for flavin mononucleotide.
Where [3] appears, read: designed as: ON switch for flavin mononucleotide, no ligand.
Where [4] appears, read: ligand present: flavin mononucleotide, designed as: ON switch for flavin mononucleotide.

As to “GAUAAGGGCGAGGAUAUGCCAUUGGCUGAGGUCGUAGAAGGUGCCACAUGAGGAUCACCCAUGUAUCAAGUACG”, the “apparent Kd” value was determined as 34.5 nM under setting [1] and 32.4 nM under setting [2].

For the sequence “GGAGCAGGGUCAGGAUAUGUAAGUAGACGGCAAAUAGAAGGGACAUGAGGAUCACCCAUGUAACAUUAAAAUGAAGCAAGGGAG”, the “apparent Kd” value under setting [1] was determined as 59.1 nM and the “apparent Kd” value under setting [2] turned out to be 71.1 nM.

As for “GCACUUCGGCAGAAGGGACUAUGGGUAUGGUAGUCAGGAUAUGCAGGGUGGGCGUUUCACAUGAGGAUCACCCAUGUAGGACCA”, the “apparent Kd” value is 15.1 nM under setting [3] and 8.52 nM under setting [4].

As for “CGCUAAUAAUUAAUAUUAAUUGUACAGGAUAUGUUACAUGAGGAUCACCCAUGUAUUGGGUUUAAACAGAAGGGUAUAUUAGCG”, the “apparent Kd” value reads like this: under setting [1], 191 nM; under setting [2], 81.4 nM.

For “CAGGUAGACUGAGGAUAUACACUAAACAGCUAGUCUAUCUAGCUGAUCACAUGAGGAUCACCCAUGUAGAAGGCAGUCUGCCUG”, the “apparent Kd” value reads like this: under setting [1], 19.6 nM; under setting [2], 56.5 nM.

With “GAUGCAUAUGAGAAGGCGAUCAUGAAACAUGAUCGAGGAUAUCAUGUAAACAUGAGGAUCACCCAUGUAUGGGAAAAGUGCAUC”, the “apparent Kd” value by setting is: under setting [3], 72.4 nM; under setting [4], 11.4 nM.

For the sequence “AUCAGAUCUCGACUGUCCAACAUGAGGAUCACCCAUGUCAGAAGAAGGGACUAUUAACUAAUCUGUCAGGAUAUUUUGACGCGG”, the “apparent Kd” value is, setting by setting: under setting [1], 10.6 nM; under setting [2], 49.7 nM.

On to “GCCAAUGUGGAGGAUAUCGACUUCGAAAGAAGUCGAGAAGGCCACACAUGAGGAUCACCCAUGUGAUGCCUGGC”, for which the “apparent Kd” value under setting [1] was 199 nM and the “apparent Kd” value under setting [2] is 231 nM.

Regarding “UUCCAACGAGGAUAUCGAUGGUGGAACAUGAGGAUCACCCAUGUAUGAGAUAGUGUAGUUCGAGAAGGCGUUCAGU”, the “apparent Kd” value is, setting by setting: under setting [1], 58 nM; under setting [2], 32.3 nM.

As to “GGGAGACAUGAGGAUCACCCAUGUGAAAACGUGGCAGGAUAUCGAUGGAAACCAUACUGUCGAGAAGGGCCUUGUC”, the “apparent Kd” value by setting is: under setting [3], 56.7 nM; under setting [4], 35.6 nM.

“CUAUUGGUAACAGGAUAUAUGAGUCCUACAUGAGGAUCACCCAUGUAGGUGGUCAAACGUGAUUAGUAGAAGGGUUACCAAUAG”: the “apparent Kd” value worked out at 12.2 nM under setting [3] and 6.18 nM under setting [4].

Take “CAUUAAUUCAUUAUAUUAAUUUUACAGGAUAUGUAACAUGAGGAUCACCCAUGUAUUCUAGGUUAACAGAAGGGUAUUACUUGU”: the “apparent Kd” value is, setting by setting: under setting [1], 28.6 nM; under setting [2], 22.9 nM.

Regarding “UCGGUGCGAGGAUAUACGUUUGCGCGUUUUCGUUUGCGCGUACAUGAGGAUCACCCAUGUAGAAGGCGCGCGGC”, the “apparent Kd” value stood at 12.4 nM under setting [1] and 13.7 nM under setting [2].

Take “UUGUGCUUAGAGAAGGUUCAAACUACAUAUUGCGCACAUGAGGAUCACCCAUGUUGGUGAAUAAGAAAGGAUAUUUGACUGUGC”: the “apparent Kd” value is, setting by setting: under setting [1], 487 nM; under setting [2], 360 nM.

As to “AUCAGCUCGUCAGGAUAUACGUCACUGCGUCAGCAGUGUGGUAAGAUCACAUGAGGAUCACCCAUGUAGAAGGAACGAGCUGAU”, the “apparent Kd” value under setting [1] was 8.41 nM and the “apparent Kd” value under setting [2] turned out to be 14.7 nM.

Take “GGACGACCCAUUAACAUGAGGAUCACCCAUGUCAAAAGACAUGAGGAUAUGGUACCUAAUUGGUACCAGAAGGCAUGGUCGUCC”: the “apparent Kd” value was 1470 nM under setting [3] and 107 nM under setting [4].

Consider “ACUGACAUGAGGAUCACCCAUGUCUUGAAUAGGUCAAAUUCACAGGAUAUGCACGAGGACAGAGUGCAGAAGGGUGAUGCAAUG”, for which the “apparent Kd” value under setting [3] was determined as 47.7 nM and the “apparent Kd” value under setting [4] turned out to be 11.7 nM.

Take “CAGGAUAGAGGAUAUACAUAGAUACAGAUUCAUGUGAUCCUACAUGAGGAUCACCCAUGUAGAAGGCUAACCUG”: the “apparent Kd” value under setting [1] was 288 nM and the “apparent Kd” value under setting [2] stood at 82.2 nM.

For “GUGUACAGAGGAUAUACUUGAAUCUAGCGAAGCUAGGUUUGACAUGAGGAUCACCCAUGUAGAAGGCUGUACAC”, the “apparent Kd” value came out at 15.3 nM under setting [1] and 20.5 nM under setting [2].

Regarding “UUGGCAUCGUAGAAGGGUGACAUGAGGAUCACCCAUGUGACGAUAUUUCUCGAGAUAUGUCGUCCACAGGAUAUACGAGCGAAC”, the “apparent Kd” value worked out at 72.3 nM under setting [3] and 42.4 nM under setting [4].

Turning to “AAAGGUGCAGGAUAUGCGUGGAAAAAGUGUAUUCAAAAAAAACAUGAGGAUCACCCAUGUAGAAGGGUACCAAA”, the “apparent Kd” value under setting [1] is 65.9 nM and the “apparent Kd” value under setting [2] came to 180 nM.

Regarding “AGCGAGGUAGGAUAUACAUGAGGAUCACCCAUGUGCUUGCAUGGCGUGGAACGUCGAGGUAGAAGGGCCGCGCC”, the “apparent Kd” value is, setting by setting: under setting [1], 24.2 nM; under setting [2], 35.7 nM.

In the case of “ACCUCACAUGAGGAUCACCCAUGUCAGGAUAUACAAACCGUGUAAAGACACGGUCGUAGUAGAAGGGACUAUGG”, the “apparent Kd” value is, setting by setting: under setting [1], 68 nM; under setting [2], 18.7 nM.

With “CAGUUCUGAGGAUAUCCACCCUCCUACAUGAGGAUCACCCAUGUUUCCCUCUGGGUUUUCGGAGAAGGCAGUUAUC”, the “apparent Kd” value runs as follows: under setting [1], 44.7 nM; under setting [2], 79.6 nM.

Regarding “UUACUCAUGUAAGGAUAUGUAGCCGAAACGGCUGCAGAAGGUACUAAAAUACAUGAGGAUCACCCAUGUCUUUUUAAUUUAGAC”, the “apparent Kd” value came out at 216 nM under setting [3] and 50.9 nM under setting [4].

Consider “UGUGUGUGGCAGGAUAUGCAGGUAAUAGGACGGGUAGAAGGGUCUACAUGAGGAUCACCCAUGUGGCCGGUUGG”, for which the “apparent Kd” value was determined as 16.1 nM under setting [1] and 16 nM under setting [2].

Take “AAUAUAGAAGGAUAUGCAGCCGUGAGCCAUAGAGGAGACGAACAUGAGGAUCACCCAUGUAGAAGGUCUCGAUU”: the “apparent Kd” value was 13.1 nM under setting [1] and 12.4 nM under setting [2].

In the case of “ACACGGUAUGUAGGAUAUGCAUAGCAUUGCUAUGCAGAAGGACAUGAGGAUCACCCAUGUAUGUAUUCCAUACUAAUCCCGUGC”, the “apparent Kd” value under setting [1] amounted to 6.03 nM and the “apparent Kd” value under setting [2] amounted to 6 nM.

“GGUGCACGCACAGGAUAUCCGGCGGAGCUCGUCGGAGAAGGGUGACAUGAGGAUCACCCAUGUACGUGCAACCCAGUUUGAGGG”: the “apparent Kd” value is 59.6 nM under setting [3] and 28.5 nM under setting [4].

Take “AGUGAGGGAGGAUAUACGUUGGUAUCACUGCAUUCGUCGUCACAUGAGGAUCACCCAUGUAGAAGGCCCGAGAG”: the “apparent Kd” value under setting [1] is 28.8 nM and the “apparent Kd” value under setting [2] is 79.1 nM.

As to “AUGCUAUACGAAGGAUAUGGUUACAUGAGGAUCACCCAUGUUAUGAUUGGUUACUUGUUUAGUUUCCAGAAGGUCGUAUAUUUA”, the “apparent Kd” value is, setting by setting: under setting [1], 51 nM; under setting [2], 235 nM.

On to “AGGUGUCCUGAGAAAUUUCUCCACAUGAGGAUCACCCAUGUAGAGGAUAUCGACGCUGUGCGGUUCGAGAAGGCUACACUAAUU”, for which the “apparent Kd” value by setting is: under setting [1], 6.54 nM; under setting [2], 22.7 nM.

Turning to “UUGGAGGUCGUAGGAUAUGUAGGAUAUUCCUACAUGAGGAUCACCCAUGUUGACAUGGAAGAAGGACAGAAGGACGAUGUCCAU”, the “apparent Kd” value worked out at 367 nM under setting [3] and 6.26 nM under setting [4].

“GUCACACACUGCUCCGUGUCUGACAUGAGGAUCACCCAUGUGAGAAGGUAGCGUCGAAGCAACGUUAAGGAUAUCACGUGCAGU”: the “apparent Kd” value worked out at 6.68 nM under setting [1] and 8.39 nM under setting [2].

With “CCGGAAAUACAGGAUAUAGGAGUCGAUAGACUCCUAGAAGGGUAUACAUGAGGAUCACCCAUGUGUCCUACCGG”, the “apparent Kd” value under setting [1] is 26.5 nM and the “apparent Kd” value under setting [2] worked out at 31.7 nM.

Turning to “UACAUGUGAGGAUAUGUACGAGGCCCUGACGGGUCUCGCAGGCAGAAGGCACAUGAGGAUCACCCAUGUGACCG”, the “apparent Kd” value stood at 24.7 nM under setting [1] and 96.6 nM under setting [2].

With “UGGUACAUCGCAGGAUAUCAUGUAGAUACAUGAGGAUCACCCAUGUCGAUGGAGACAUCGGAGAUUGAGAAGGGCGAUGUACCU”, the “apparent Kd” value by setting is: under setting [3], 907 nM; under setting [4], 41.1 nM.

As to “AAGGAUCGCACAGGAUAUCAUACAUGAGGAUCACCCAUGUCAGAAAACAAAUGAGAAGGGUGCGCAUUAAUUGCUUGUGAAGAA”, the “apparent Kd” value is 17.9 nM under setting [3] and 4.65 nM under setting [4].

Consider “GGUUGGCAGCUAGGAUAUGGGCGGUCACAUGAGGAUCACCCAUGUCAACAUCAAAACCAGAUUAACCAGAAGGAGCUGCGGGUU”, for which the “apparent Kd” value is 14.8 nM under setting [3] and 87.7 nM under setting [4].

As for “CUUCGACAUGAGGAUCACCCAUGUCAGGAUAUUGUGUAUCUGGUUUUUUACAGAUAGACAAGAAGGGAUGUGUU”, the “apparent Kd” value by setting is: under setting [1], 27.1 nM; under setting [2], 23.4 nM.

In the case of “AGGCGAGUAGGAUAUGCGUUUUUACGGGAAAGCUGGAUGAUACAUGAGGAUCACCCAUGUAGAAGGGCUCUGAA”, the “apparent Kd” value was 20.6 nM under setting [1] and 16 nM under setting [2].

Turning to “CUUAAACAUGAGGAUCACCCAUGUGAGGAUAUGAUGCGAAUAAAGAAAGAAGAAAGCAUCAGAAGGCACAUAUG”, the “apparent Kd” value under setting [1] came to 86.9 nM and the “apparent Kd” value under setting [2] is 236 nM.

As for “AGGAAGUUAGGAUAUGCUGCUCGUCACUUGCGUGAUGAGUAGCAGAAGGAACAUGAGGAUCACCCAUGUAAAGA”, the “apparent Kd” value runs as follows: under setting [1], 30.8 nM; under setting [2], 27.2 nM.

As for “CGGAUCAAUACAGGAUAUGGUGACGCACAUGAGGAUCACCCAUGUCCGCAGCGUGCUAAGCACGCCCAGAAGGGUAUUGAUUCG”, the “apparent Kd” value was 738 nM under setting [3] and 68.3 nM under setting [4].

Regarding “GUCAAGUGAGGAUAUGAUUGUACGGCAGACUAGCGUCUGCAUCAGAAGGCACAUGAGGAUCACCCAUGUUUGUC”, the “apparent Kd” value came to 19.1 nM under setting [1] and 16.9 nM under setting [2].

For the sequence “UCAUAUUUACAAGGAUAUCAAUUAUUUAUACAUCCUACAUGAGGAUCACCCAUGUUUUUAUAUUUUGAGAAGGUGUAAUGUCGG”, the “apparent Kd” value was determined as 44.4 nM under setting [3] and 40.4 nM under setting [4].

On to “AAUAUAAGAGCUGGUAAAUAACUCACAUGAGGAUCACCCAUGUAGGAUAUCAGCACGAUAAGUGCUGAGAAGGACAUCCAGCUC”, for which the “apparent Kd” value runs as follows: under setting [1], 15.4 nM; under setting [2], 16.2 nM.

As for “CGUUGGUUAGGAUAUAGCCUCCUGGUGGGAAGGCCGGGUGGCUAGAAGGAACAUGAGGAUCACCCAUGUAUGGA”, the “apparent Kd” value runs as follows: under setting [1], 62.6 nM; under setting [2], 33.3 nM.
